Reference: ChEMBL document CHEMBL5303300, “EUbOPEN Chemogenomics Library - Multiplex” (2023)
Where “and” joins values, the source holds several entries; their conditions need not be identical. Identical values can stand only once.

Test system: HEK-293T
Assay: Multiplex assay against HEK293T
Type: toxicity, cell-based
Settings: human, number of replicates 2
Outline: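 Four dyes were applied at seeding to live cells: Hoechst33342, BioTracker Green Microtubule Cytoskeleton Dye, MitoTracker Red and Annexin V Alexa Fluor 680. Imaging after compound addition used a CQ1 microscope at 37°C and 5% CO2. CellPathfinder machine-learning gating then sorted cells into Hoechst high-intensity objects or normal cells, normal cells into healthy, pyknosed or fragmented nuclei, and pyknosed cells into mitotic or apoptotic, with tubulin, mitochondrial-mass and membrane-permeability phenotypes given as per cents of healthy-nucleus cells.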

[1] = 12 h, 1 µM, compound concentration 1 uM
[2] = 12 h, 10 µM, compound concentration 10 uM
[3] = 24 h, 1 µM, compound concentration 1 uM
[4] = 24 h, 10 µM, compound concentration 10 uM
[5] = 48 h, 1 µM, compound concentration 1 uM
[6] = 48 h, 10 µM, compound concentration 10 uM

How did the “Population Apoptotic (%)” value [1] turn out when CN(C)[C@H]1CC[C@H](Nc2ncc3ncnc(Nc4ccc(F)c(Cl)c4)c3n2)CC1 was run?
The value was 46% and 50%.

What about the “Population Fragmented Nuclei (%)” value [1] of the same molecule?
The value was 4% and 5%.

What about the “Population Healthy Nuclei (%)” value [1] of the same molecule?
Its value is 88% and 87%.

What about the “Population Hoechst High Intensity Objects (%)” value [1] of the same molecule?
The value was 9% and 10%.

What about the “Population Membrane Permeable-Phenotype (%)” value [1] of the same molecule?
Its value is 2% and 1%.

What about the “Population Mitochondria Different-Phenotype (%)” value [1] of the same molecule?
The value was 14% and 10%.

What about the “Population Mitotic Cells (%)” value [1] of the same molecule?
The value was 53% and 50%.

And the “Population Normal (%)” value [1]?
The value was 90% and 89%.

What about the “Population Pyknosed Nuclei (%)” value [1] of the same molecule?
The value was 7%.

And the “Population Tubulin-Different-Phenotype (%)” value [1]?
Its value is 45% and 36%.

And the “Total Cell Count” value [1]?
Its value is 608 and 681.

And the “Population Apoptotic (%)” value [2]?
The value was 30% and 17%.

And the “Population Fragmented Nuclei (%)” value [2]?
Its value is 6% and 7%.

And the “Population Healthy Nuclei (%)” value [2]?
Its value is 82% and 79%.

What about the “Population Hoechst High Intensity Objects (%)” value [2] of the same molecule?
The value was 47% and 50%.

And the “Population Membrane Permeable-Phenotype (%)” value [2]?
The value was 3% and 4%.

What about the “Population Mitochondria Different-Phenotype (%)” value [2] of the same molecule?
Its value is 6% and 5%.

And the “Population Mitotic Cells (%)” value [2]?
The value was 69% and 82%.

What about the “Population Normal (%)” value [2] of the same molecule?
Its value is 52% and 49%.

What about the “Population Pyknosed Nuclei (%)” value [2] of the same molecule?
The value was 10% and 13%.

And the “Population Tubulin-Different-Phenotype (%)” value [2]?
The value was 33% and 29%.

What about the “Total Cell Count” value [2] of the same molecule?
The value was 768 and 714.

What about the “Population Apoptotic (%)” value [3] of the same molecule?
Its value is 40% and 51%.

What about the “Population Fragmented Nuclei (%)” value [3] of the same molecule?
Its value is 7% and 8%.

And the “Population Healthy Nuclei (%)” value [3]?
Its value is 87% and 88%.

And the “Population Hoechst High Intensity Objects (%)” value [3]?
The value was 10% and 11%.

And the “Population Membrane Permeable-Phenotype (%)” value [3]?
The value was 2% and 1%.

And the “Population Mitochondria Different-Phenotype (%)” value [3]?
The value was 4% and 3%.

And the “Population Mitotic Cells (%)” value [3]?
Its value is 60% and 48%.

And the “Population Normal (%)” value [3]?
Its value is 89% and 88%.

And the “Population Pyknosed Nuclei (%)” value [3]?
Its value is 4% and 2%.

What about the “Population Tubulin-Different-Phenotype (%)” value [3] of the same molecule?
The value was 21% and 22%.

And the “Total Cell Count” value [3]?
Its value is 1021 and 1110.

And the “Population Apoptotic (%)” value [4]?
The value was 17% and 13%.

And the “Population Fragmented Nuclei (%)” value [4]?
The value was 8% and 9%.

And the “Population Healthy Nuclei (%)” value [4]?
The value was 82% and 77%.

And the “Population Hoechst High Intensity Objects (%)” value [4]?
Its value is 44% and 49%.

What about the “Population Membrane Permeable-Phenotype (%)” value [4] of the same molecule?
The value was 2%.

What about the “Population Mitochondria Different-Phenotype (%)” value [4] of the same molecule?
Its value is 2% and 4%.

What about the “Population Mitotic Cells (%)” value [4] of the same molecule?
Its value is 82% and 86%.

What about the “Population Normal (%)” value [4] of the same molecule?
The value was 55% and 50%.

What about the “Population Pyknosed Nuclei (%)” value [4] of the same molecule?
Its value is 8% and 13%.

And the “Population Tubulin-Different-Phenotype (%)” value [4]?
Its value is 24% and 21%.

What about the “Total Cell Count” value [4] of the same molecule?
The value was 1161 and 1002.

And the “Population Apoptotic (%)” value [5]?
Its value is 17% and 35%.

What about the “Population Fragmented Nuclei (%)” value [5] of the same molecule?
Its value is 23% and 21%.

And the “Population Healthy Nuclei (%)” value [5]?
The value was 74% and 76%.

And the “Population Hoechst High Intensity Objects (%)” value [5]?
The value was 12% and 15%.

What about the “Population Membrane Permeable-Phenotype (%)” value [5] of the same molecule?
Its value is 4% and 3%.

What about the “Population Mitochondria Different-Phenotype (%)” value [5] of the same molecule?
The value was 0%.

What about the “Population Mitotic Cells (%)” value [5] of the same molecule?
The value was 82% and 64%.

What about the “Population Normal (%)” value [5] of the same molecule?
The value was 87% and 84%.

And the “Population Pyknosed Nuclei (%)” value [5]?
Its value is 2% and 1%.

What about the “Population Tubulin-Different-Phenotype (%)” value [5] of the same molecule?
Its value is 9% and 13%.

And the “Total Cell Count” value [5]?
Its value is 2456 and 2598.

What about the “Population Apoptotic (%)” value [6] of the same molecule?
Its value is 24% and 15%.

What about the “Population Fragmented Nuclei (%)” value [6] of the same molecule?
Its value is 22% and 17%.

What about the “Population Healthy Nuclei (%)” value [6] of the same molecule?
Its value is 74%.

What about the “Population Hoechst High Intensity Objects (%)” value [6] of the same molecule?
Its value is 36% and 42%.

What about the “Population Membrane Permeable-Phenotype (%)” value [6] of the same molecule?
Its value is 3%.

What about the “Population Mitochondria Different-Phenotype (%)” value [6] of the same molecule?
Its value is 0%.

What about the “Population Mitotic Cells (%)” value [6] of the same molecule?
The value was 75% and 84%.

What about the “Population Normal (%)” value [6] of the same molecule?
Its value is 63% and 57%.

What about the “Population Pyknosed Nuclei (%)” value [6] of the same molecule?
Its value is 3% and 7%.

And the “Population Tubulin-Different-Phenotype (%)” value [6]?
The value was 14% and 15%.

And the “Total Cell Count” value [6]?
The value was 2410 and 1820.

What does the source list for Cc1cc(C2CCCNC2)ccc1Nc1ncc(Br)c(NCc2cccc3c2C(C)(C)C(=O)N3)n1 (configuration not stated)?
Population Apoptotic (%) [1]: 54%; Population Fragmented Nuclei (%) [1]: 4% and 2%; Population Healthy Nuclei (%) [1]: 88% and 83%; Population Hoechst High Intensity Objects (%) [1]: 12% and 15%; Population Membrane Permeable-Phenotype (%) [1]: 2% and 1%; Population Mitochondria Different-Phenotype (%) [1]: 46% and 53%; Population Mitotic Cells (%) [1]: 45%; Population Normal (%) [1]: 87% and 84%; Population Pyknosed Nuclei (%) [1]: 7% and 13%; Population Tubulin-Different-Phenotype (%) [1]: 94% and 92%; Total Cell Count [1]: 482 and 397; Population Apoptotic (%) [2]: 79% and 80%; Population Fragmented Nuclei (%) [2]: 5% and 6%; Population Healthy Nuclei (%) [2]: 89%; Population Hoechst High Intensity Objects (%) [2]: 13% and 15%; Population Membrane Permeable-Phenotype (%) [2]: 6% and 2%; Population Mitochondria Different-Phenotype (%) [2]: 44% and 59%; Population Mitotic Cells (%) [2]: 20%; Population Normal (%) [2]: 86% and 84%; Population Pyknosed Nuclei (%) [2]: 5% and 4%; Population Tubulin-Different-Phenotype (%) [2]: 95%; Total Cell Count [2]: 520 and 580; Population Apoptotic (%) [3]: 67% and 55%; Population Fragmented Nuclei (%) [3]: 8% and 5%; Population Healthy Nuclei (%) [3]: 84% and 87%; Population Hoechst High Intensity Objects (%) [3]: 14% and 13%; Population Membrane Permeable-Phenotype (%) [3]: 1%; Population Mitochondria Different-Phenotype (%) [3]: 39% and 34%; Population Mitotic Cells (%) [3]: 32% and 44%; Population Normal (%) [3]: 85% and 86%; Population Pyknosed Nuclei (%) [3]: 7% and 6%; Population Tubulin-Different-Phenotype (%) [3]: 89% and 88%; Total Cell Count [3]: 567 and 602; Population Apoptotic (%) [4]: 75% and 80%; Population Fragmented Nuclei (%) [4]: 4% and 8%; Population Healthy Nuclei (%) [4]: 89% and 85%; Population Hoechst High Intensity Objects (%) [4]: 17% and 18%; Population Membrane Permeable-Phenotype (%) [4]: 8% and 0%; Population Mitochondria Different-Phenotype (%) [4]: 53% and 64%; Population Mitotic Cells (%) [4]: 25% and 20%; Population Normal (%) [4]: 82% and 81%; Population Pyknosed Nuclei (%) [4]: 5%; Population Tubulin-Different-Phenotype (%) [4]: 97% and 95%; Total Cell Count [4]: 550 and 640; Population Apoptotic (%) [5]: 26% and 35%; Population Fragmented Nuclei (%) [5]: 12% and 9%; Population Healthy Nuclei (%) [5]: 84% and 87%; Population Hoechst High Intensity Objects (%) [5]: 18% and 20%; Population Membrane Permeable-Phenotype (%) [5]: 2%; Population Mitochondria Different-Phenotype (%) [5]: 13% and 17%; Population Mitotic Cells (%) [5]: 73% and 65%; Population Normal (%) [5]: 81% and 79%; Population Pyknosed Nuclei (%) [5]: 3% and 2%; Population Tubulin-Different-Phenotype (%) [5]: 73% and 85%; Total Cell Count [5]: 832 and 880; Population Apoptotic (%) [6]: 74% and 87%; Population Fragmented Nuclei (%) [6]: 10% and 12%; Population Healthy Nuclei (%) [6]: 77% and 70%; Population Hoechst High Intensity Objects (%) [6]: 16% and 24%; Population Membrane Permeable-Phenotype (%) [6]: 2% and 3%; Population Mitochondria Different-Phenotype (%) [6]: 65% and 68%; Population Mitotic Cells (%) [6]: 25% and 12%; Population Normal (%) [6]: 83% and 75%; Population Pyknosed Nuclei (%) [6]: 12% and 16%; Population Tubulin-Different-Phenotype (%) [6]: 91%; Total Cell Count [6]: 517 and 572
